High-throughput results as filed in PubChem.
SUMO HTRF inh: blocks human SUMOylation mediated by UBC9 | P63279 | HTRF SUMOylation assay, SAE1/SAE2 + UBC9, in vitro | inhibition, % at 35 µM | 0.36% of 290,000 active | AID 2006; in the data active = inhibition above about 50%, passing the limit was not always enough
Target sequence (P63279 whole entry, looked up): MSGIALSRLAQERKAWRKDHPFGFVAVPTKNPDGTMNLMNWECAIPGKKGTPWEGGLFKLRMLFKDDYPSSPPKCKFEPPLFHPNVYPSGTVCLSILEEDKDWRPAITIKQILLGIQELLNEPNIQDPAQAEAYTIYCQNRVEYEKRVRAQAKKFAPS
NS3 helicase inh: blocks Hepatitis C virus NS3 helicase unwinding; NS3 helicase DNA unwinding, Cy5 molecular beacon fluorescence; inhibition, % at 10.9 µM; 0.56% of 290,000 active;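 active = inhibition above the mean of all tested compounds plus 3 SD, set per campaign, cut at about 35% in these data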;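 note: 0% = DMSO wells and 100% = thioflavine S control wells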
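Control set: DMSO versus 110 µM thioflavine S; Material: NS3 helicase fragment of HCV; Measured by: Cy5 fluorescence at 0 and 60 min, beacon hairpin quenching; Read-out basis: percent inhibition from t60/t0 fluorescence ratio; Times: reaction time 60 min, 25 °C; Repeats: single replicate; Compound dosing: single dose, 10.9 µM nominal final, DMSO 0.8% final.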
ZTA DNA inh: blocks Epstein-Barr virus ZTA, an EBNA-1 counter-screen; ZTA-DNA binding, fluorescence polarization; 0.15% of 320,000 active; AID 2234; inhibition, % at 11 µM; in the data active = inhibition above about 33%
Target sequence (P03206 whole entry, looked up): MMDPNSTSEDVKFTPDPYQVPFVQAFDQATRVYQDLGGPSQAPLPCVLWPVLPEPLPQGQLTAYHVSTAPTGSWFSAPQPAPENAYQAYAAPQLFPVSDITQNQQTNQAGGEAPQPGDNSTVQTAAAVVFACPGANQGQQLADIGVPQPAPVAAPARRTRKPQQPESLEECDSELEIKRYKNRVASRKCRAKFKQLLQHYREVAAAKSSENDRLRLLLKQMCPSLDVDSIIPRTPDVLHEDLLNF
EBNA-1 inh: blocks EBNA-1 binding to DNA; EBNA-1 DNA binding, fluorescence polarization; 0.34% of 300,000 active; inhibition, % at 14.8 µM; in the data active = inhibition above about 28%
core dimer inh: blocks dimerization of HCV core protein; TR-FRET GST/Flag-core106 dimerization, 1536-well; inhibition, % at 5 µM; AID 1899; 0.33% of 300,000 active;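 active = inhibition above the mean of all tested compounds plus 3 SD, set per screening campaign, cut at about 45% in these data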
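System – GST-tagged and Flag-tagged HCV core protein residues 1-106 · Repeats – one well for each compound · Technique – TR-FRET 671 and 617 nm emission · Doses – one concentration, 5 µM, in 0.5% DMSO · Times – 4 h, 22.5 °C incubation · Also added – Eu donor and XL665 acceptor anti-tag antibodies · Measure – percent inhibition of core106 dimerization signal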
NS3 hel confirm: HCV NS3 helicase inhibition, confirmation assay | 31% of 1,600 active | AID 1943 | NS3 helicase DNA unwinding, Cy5 molecular beacon fluorescence | shares compounds with NS3 helicase inh | inhibition, % at 10.9 µM;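 active = inhibition above the mean of all tested compounds plus 3 SD, cutoff set per campaign, cut at about 36% in these data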
FID counter trip: intercalator displacement, NS3 helicase counter-screen; shares compounds with NS3 helicase inh; DNA fluorescent intercalator displacement, fluorescence; inhibition, % at 7.9 µM; 4% of 1,600 active; AID 1945; in the data active = inhibition above about 37%;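 note: 0% = vehicle and 100% = reference compound; higher means more displacement of ethidium bromide from the DNA hairpin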
FID counter DR: counter-screen for HCV NS3 helicase inhibitors: DNA intercalator displacement dose response. 120 tested, under 10 active. shares compounds with NS3 helicase inh. fluorescent intercalator displacement from DNA, fluorescence. IC50, µM; call rule not given here
* hit, by the source's call; · = no result given; + = active, no number. A selection: hits, their analogues and other compounds. The true share with any hit is near 1.4%.

SMILES	SUMO HTRF inh	NS3 helicase inh	ZTA DNA inh	EBNA-1 inh	core dimer inh	NS3 hel confirm	FID counter trip	others
CC1=NN(c2ccccc2)C(=O)/C1=C\C=C\c1ccccc1	4	8	17	-3	20	·	·
COc1ccc(NC(=O)CCCN2C(=O)CN(C)C2=O)cc1Cl	·	·	7	·	·	·	·
C(=C\c1ccco1)/C1=NN(c2ccccc2)C(c2ccco2)C1 (stereo not drawn)	49	46*	7	2	37	58*	8
COc1ccc2c(c1)-c1nc(/N=C/c3ccc(O)cc3)sc1CC2	86	30	14	5	-10	·	·
CCOC(=O)C1(CC2CC2)CCN(C(=O)c2cc(C3CC3)nc3ccccc23)CC1	-9	-6	-11	-2	5	·	·
CCOC(=O)c1c(C)oc2ccc(O)c(CN(C)C)c12	1	3	-12	8	-3	·	·
Clc1ccc(C2=CC(c3ccco3)n3ncnc3N2)cc1 (stereo not drawn)	23	6	17	12	-2	·	·
CC(C)N1C(=O)CC(Nc2cccc3cccc(N)c23)C1=O (stereo not drawn)	87	40*	·	·	·	-15	10
COC(=O)C1=NN(C(=O)c2ccc(Cl)cc2)C(O)(c2ccccc2)C1 (stereo not drawn)	-2	44*	6	13	-1	-6	-10
O=C(COC(=O)C1CCN(S(=O)(=O)c2cccs2)CC1)c1ccc2c(c1)OCCO2	8	-4	1	10	15	·	·
Cc1cc(/C=N/NC(=O)Cn2c3ccccc3c(=O)c3ccccc32)c(C)n1-c1ccccc1	8	20	14	5	62*	·	·
C=CCOc1ccccc1CN1CCC(n2nccc2NC(=O)c2ccccc2)CC1	11	-8	15	8	1	·	·
COc1ccccc1N1CCN(C(=O)c2ccccc2N(C)S(=O)(=O)c2ccc(C)cc2)CC1	5	-3	-10	11	4	·	·
CO[C@H]1O[C@H](CBr)[C@@H](OC(=O)c2ccccc2)[C@H](O)[C@H]1O	·	·	-8	5	0	·	·
CCOc1ccc(C2C=C(c3ccccc3)Nc3nnnn32)cc1 (stereo not drawn)	5	-1	23	2	13	·	·
CCN(CC)c1ccc(N=C2C(=O)Nc3ccccc32)cc1	30	45*	+	+	0	19	22
O=C(NCCc1cccs1)C12CN(Cc3ccccc3)CC1C(c1cccc([N+](=O)[O-])c1)=NO2 (stereo not drawn)	0	56*	0	-6	18	2	-21
O=C(O)c1ccc(-n2cccc2/C=C2/NC(=O)N(c3ccccc3)C2=O)cc1	28	17	-7	0	-16	·	·
C/C=C/C(O)c1ccc2ccccc2c1 (stereo not drawn)	3	41*	1	-2	-4	0	4
Cc1ccc(C)c(NC(=O)c2cc(C)nc3ccccc23)c1	16	55*	-3	-3	-5	-2	0
O=C(Nc1cccn(Cc2c(F)cccc2Cl)c1=O)NC1CCCCC1	37	24	9	-3	7	·	·
C=CCN1C(=O)/C(=C/c2ccc(-c3ccc(F)cc3)o2)SC1=S	17	78*	16	19	22	-10	21
Cc1ncc(CN2CCCC(C(=O)Nc3ccc(-c4ccco4)cc3)C2)n1C (stereo not drawn)	7	-30	0	3	-3	·	·
